In data set [1] the target is Bcl-xL (Homo sapiens, UniProt Q07817). Put plainly: FP-based competitive binding assay, Bcl-xL. The settings on record: Bcl-2 and Bcl-xL.
Data set [2] can be described thus: Aqueous solubility. The data set is classed as physicochemical.
In data set [3] the target is Bcl-2 (Homo sapiens, UniProt P10415). In words: FP-based competitive binding assay, Bcl-2.
Data set [4] relates to H146 small-cell lung cancer cell line. In words: Cell growth assay. The data set is classed as cell-based, Human. The settings on record: H146 and H1417.
Data set [5] relates to H146 cancer cell line. Put plainly: Cell death assay. The data set is classed as cell-based, Human. The settings on record: H146, 24 h, trypan blue. The method, boiled down: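 Human small cell lung cancer H146 cells from ATCC, grown in RPMI-1640 with 10% FBS, exposed to test compound for 24 h. Cells then collected and stained with trypan blue. Blue-stained or morphologically unhealthy cells were scored as dead, with at least 100 cells counted per sample.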

Data set [6] deals with cleavage of PARP and caspase-3 in the H146 cell line. In words: Western blotting of PARP and caspase-3 cleavage, H146. The data set is classed as cell-based, Human. The settings on record: H146, 24 h, as low as. Put shortly: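 H146 cells (RPMI-1640, 10% FBS) treated with test compound for 24 h, then lysed on ice for 20 min in RIPA buffer (PBS, 1% NP40, 0.5% Na-deoxycholate, 0.1% SDS) with […] and protease inhibitors. Cleared lysates were protein-quantified, run on 4–20% SDS-PAGE and transferred to PVDF. Blots were blocked in 5% milk and probed with rabbit anti-PARP, anti-caspase-3 and anti-GAPDH, then HRP secondary and chemiluminescence.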
(In general: A western blot detects proteins with antibodies after separation by electrophoresis.)

The structures appear in SMILES notation. Values joined by “and” are separate entries in the source; they are usually repeats but may differ in a detail not shown here. Equal entries are not always repeated.

Chain of Bcl-2 (P10415 whole entry): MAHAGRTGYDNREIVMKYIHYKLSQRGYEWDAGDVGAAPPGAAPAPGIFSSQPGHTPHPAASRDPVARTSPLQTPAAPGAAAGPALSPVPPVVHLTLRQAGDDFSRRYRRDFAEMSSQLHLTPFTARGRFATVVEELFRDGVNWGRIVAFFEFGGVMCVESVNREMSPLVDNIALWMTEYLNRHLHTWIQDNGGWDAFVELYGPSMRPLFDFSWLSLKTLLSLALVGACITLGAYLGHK
Chain of Bcl-xL (Q07817 whole entry): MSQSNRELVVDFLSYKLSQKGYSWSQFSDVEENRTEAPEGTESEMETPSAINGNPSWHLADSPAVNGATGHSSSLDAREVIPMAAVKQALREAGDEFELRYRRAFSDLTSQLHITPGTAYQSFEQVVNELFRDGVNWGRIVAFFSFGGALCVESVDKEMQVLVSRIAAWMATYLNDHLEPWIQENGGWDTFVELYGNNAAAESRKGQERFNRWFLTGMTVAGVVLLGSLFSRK

For `CN(C)CCC(CSc1ccccc1)Nc1ccc(S(=O)(=O)NC(=O)c2ccc(N3CCN(c4cccc(-c5c(-c6ccc(Cl)cc6)cn(CC[C@H](O)CO)c5C(=O)NCCCN5CCN(C)CC5)c4)CC3)cc2)cc1[N+](=O)[O-]` (stereo in doubt) [Compound 6, 4-(4-Chlorophenyl)-1-((S)-3,4-dihydroxybutyl)-3-(3-(4-(4-(((4-(((S)-4-(dimethylamino)-1-(phenylthio)butan-2-yl)amino)-3-nitrophenyl)sulfonyl)carbamoyl)phenyl)piperazin-1-yl)phenyl)-N-(3-(4-methylpiperazin-1-yl)propyl)-1H-pyrrole-2-carboxamide], in data set [1], the “times more potent than either 4 or 5 in binding” value is reported as > 10,000.
With `CN1CCN(CCCNC(=O)c2c(-c3ccccc3)c(-c3ccc(Cl)cc3)cn2CC[C@H](O)CO)CC1` [Compound 4, (S)-4-(4-chlorophenyl)-1-(3,4-dihydroxybutyl)-N-(3-(4-methylpiperazin-1-yl)propyl)-3-phenyl-1H-pyrrole-2-carboxamide], the aqueous solubility entry in data set [2] is given as “excellent aqueous solubility”.
For `CN(C)CC[C@H](CSc1ccccc1)Nc1ccc(S(=O)(=O)Nc2ccc(NCCNc3cccc(-c4c(-c5ccc(Cl)cc5)cn(CC[C@H](O)CO)c4C(=O)NCCCN4CCN(C)CC4)c3)cc2)cc1[N+](=O)[O-]` [Compound 11, 4-(4-Chlorophenyl)-1-((S)-3,4-dihydroxybutyl)-3-(3-((2-((4-(4-(((R)-4-(dimethylamino)-1-(phenylthio)butan-2-yl)amino)-3-nitrophenylsulfonamido)phenyl)amino)ethyl)amino)phenyl)-N-(3-(4-methylpiperazin-1-yl)propyl)-1H-pyrrole-2-carboxamide], the “times less potent than 7 in binding” value in data set [3] (Bcl-2/Bcl-xL, protein not specified) is on record as “at least 10”.
`CN(C)CC[C@H](CSc1ccccc1)Nc1ccc(S(=O)(=O)Nc2ccc(N3CCN(c4ccc(-c5c(-c6ccc(Cl)cc6)cn(CC[C@H](O)CO)c5C(=O)NCCCN5CCN(C)CC5)cc4)CC3)cc2)cc1[N+](=O)[O-]` [Compound 12, 4-(4-Chlorophenyl)-1-((S)-3,4-dihydroxybutyl)-3-(4-(4-(4-(4-(((R)-4-(dimethylamino)-1-(phenylthio)butan-2-yl)amino)-3-nitrophenylsulfonamido)phenyl)piperazin-1-yl)phenyl)-N-(3-(4-methylpiperazin-1-yl)propyl)-1H-pyrrole-2-carboxamide]: in data set [3], the “times less potent than 7 in binding to Bcl-2” value was greater than 10.
Regarding `CN(C)CC[C@H](CSc1ccccc1)Nc1ccc(S(=O)(=O)Nc2ccc(N3CCN(Cc4ccccc4-c4ccc(Cl)cc4)CC3)cc2)cc1[N+](=O)[O-]` [Compound 13, (R)-N-(4-(4-((4'-Chloro-[1,1'-biphenyl]-2-yl)methyl)piperazin-1-yl)phenyl)-4-((4-(dimethylamino)-1-(phenylthio)butan-2-yl)amino)-3-nitrobenzenesulfonamide], in data set [3] (Bcl-2 and Bcl-xL), the “affinity times weaker than that of 1” value was greater than 10.
`CN(C)CC[C@H](CSc1ccccc1)Nc1ccc(S(=O)(=O)Nc2ccc(N3CCN(c4cccc(-c5c(-c6ccc(Cl)cc6)cn(C)c5C(=O)NCCCN5CCN(C)CC5)c4)CC3)cc2)cc1[N+](=O)[O-]` [Compound 16, (R)-4-(4-Chlorophenyl)-3-(3-(4-(4-(4-((4-(dimethylamino)-1-(phenylthio)butan-2-yl)amino)-3-nitrophenylsulfonamido)phenyl)piperazin-1-yl)phenyl)-1-methyl-N-(3-(4-methylpiperazin-1-yl)propyl)-1H-pyrrole-2-carboxamide]: the “times more potent than 7 in cell growth inhibition” value in data set [4] is reported as 3–5.
As to `CCOC(=O)c1c(-c2cccc(N3CCN(c4ccc(NS(=O)(=O)c5ccc(N[C@H](CCN(C)C)CSc6ccccc6)c([N+](=O)[O-])c5)cc4)CC3)c2)c(-c2ccc(Cl)cc2)cn1C` [Compound 19, (R)-Ethyl 4-(4-chlorophenyl)-3-(3-(4-(4-(4-((4-(dimethylamino)-1-(phenylthio)butan-2-yl)-amino)-3-nitrophenylsulfonamido)phenyl)piperazin-1-yl)phenyl)-1-methyl-1H-pyrrole-2-carboxylate], in data set [3], the “times less potent than 17 in binding to Bcl-2” value is 10. Also, the “times less potent than 17 in cell growth inhibition” value in data set [4] is 10.
Regarding `CN(C)CC[C@H](CSc1ccccc1)Nc1ccc(S(=O)(=O)Nc2ccc(N3CCN(c4cccc(-c5c(-c6ccc(Cl)cc6)cn(C)c5C(=O)O)c4)CC3)cc2)cc1[N+](=O)[O-]` [Compound 20, (R)-4-(4-Chlorophenyl)-3-(3-(4-(4-(4-((4-(dimethylamino)-1-(phenylthio)butan-2-yl)amino)-3-nitrophenylsulfonamido)phenyl)piperazin-1-yl)phenyl)-1-methyl-1H-pyrrole-2-carboxylic acid], in data set [5], the cell death induction entry is “effectively induce cell death in a dose-dependent manner”.
Regarding `CCc1c(-c2ccc(Cl)cc2)c(-c2cccc(N3CCN(c4ccc(NS(=O)(=O)c5ccc(N[C@H](CCN(C)C)CSc6ccccc6)c([N+](=O)[O-])c5)cc4)CC3)c2)c(C(=O)O)n1C` [Compound 21, (R)-4-(4-Chlorophenyl)-3-(3-(4-(4-(4-((4-(dimethylamino)-1-(phenylthio)butan-2-yl)amino)-3-nitrophenylsulfonamido)phenyl)piperazin-1-yl)phenyl)-5-ethyl-1-methyl-1H-pyrrole-2-carboxylic acid], in data set [5], the cell death induction result is on record as “effectively induce cell death in a dose-dependent manner”; the “concentration inducing substantial/robust cell death” value is 30 to 100 nM and 30 nM. Further, the “concentration inducing cleavage of PARP and caspase-3” value in data set [6] is 100 nM.
